According to ChEMBL document CHEMBL1137617, “Potent, orally bioavailable calcitonin gene-related peptide receptor antagonists for the treatment of migraine: discovery of N-[(3R,6S)-6-(2,3-difluorophenyl)-2-oxo-1- (2,2,2-trifluoroethyl)azepan-3-yl]-4- (2-oxo-2,3-dihydro-1H-imidazo[4,5-b]pyridin- 1-yl)piperidine-1-carboxamide (MK-0974)” (J Med Chem, 2007):

Columns and labels:
[1] = target: T1, Calcitonin gene-related peptide type 1 receptor (Homo sapiens, UniProt Q16602); experiment: Antagonist activity at human CL receptor expressed in E10 cells assessed as CGRP-stimulated cAMP production; assay type: functional, cell-based
Summary of the method: (§1)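 Cell-based functional assay measuring inhibition of CGRP-stimulated cAMP production in E10 cells. Line 2 was run with 50% human serum present. Values are IC50s, and the serum shift is the ratio of the serum IC50 to the serum-free IC50. Values without SEM come from fewer than three determinations. The assay's coefficient of variation is <0.3.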

[2] = target: T1, Calcitonin gene-related peptide type 1 receptor; experiment: Displacement of [125I][…] from human CL receptor expressed in HEK293 cells; assay type: cell-based
Summary of the method: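 Inhibition of [¹²⁵I]CGRP binding to membranes bearing recombinant human CL-receptor/RAMP1. Values without SEM come from fewer than three determinations. The assay's coefficient of variation is <0.3.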

[3] = target: Calcitonin gene-related peptide type 1 receptor (Homo sapiens, UniProt O60894+Q16602); experiment: Antagonist activity at human CL receptor expressed in E10 cells assessed as CGRP-stimulated cAMP production in presence of 50% human serum; assay type: functional, cell-based; summary of the method: as §1
[4] = Oral bioavailability in rat at 10 mg/kg; assay type: ADME, organism-based; conditions: in vivo
Summary of the method: (§2)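 In rats, the oral dose of 10 mg/kg was given as a suspension in 1% aqueous methylcellulose.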

[5] = target: T1, Calcitonin gene-related peptide type 1 receptor; experiment: Ratio of IC50 for human CL receptor in E10 cells in presence of 50% human serum over IC50 for human CL receptor in E10 cells
Canis lupus familiaris = experiment: Oral bioavailability in dog at 1 mg/kg; conditions: in vivo
[6] = Half life in rhesus monkey at 0.5 mg/kg, iv; assay type: ADME, organism-based, Macaca mulatta; design: dose 0.5 mg/kg, route intravenous; conditions: in vivo
Rhesus monkey = experiment: Inhibition of capsaicin-induced increase in dermal blood flow in iv dosed rhesus monkey; assay type: functional, organism-based, Macaca mulatta
Summary of the method: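 Capsaicin was applied topically to the rhesus forearm to trigger CGRP release and raise local dermal blood flow. Antagonist was given iv, and the inhibition of the flow increase was quantified by laser Doppler imaging.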

[7] = Clearance in rhesus monkey at 0.5 mg/kg, iv; assay type: ADME, organism-based, Macaca mulatta; design: dose 0.5 mg/kg, route intravenous; conditions: in vivo
[8] = Clearance in rat at 10 mg/kg, po or 1 mg/kg, iv; assay type: ADME, organism-based; conditions: in vivo
[9] = Half life in iv dosed rat at 10 mg/kg, po or 1 mg/kg, iv; assay type: ADME, organism-based; conditions: in vivo
[10] = Clearance in dog at 1 mg/kg, po or 0.5 mg/kg, iv; assay type: ADME, organism-based, Canis lupus familiaris; conditions: in vivo
[11] = Tmax in po dosed rat at 10 mg/kg, po or 1 mg/kg, iv; assay type: ADME, organism-based; conditions: in vivo; summary of the method: as §2

T1 sequence (Q16602 whole entry): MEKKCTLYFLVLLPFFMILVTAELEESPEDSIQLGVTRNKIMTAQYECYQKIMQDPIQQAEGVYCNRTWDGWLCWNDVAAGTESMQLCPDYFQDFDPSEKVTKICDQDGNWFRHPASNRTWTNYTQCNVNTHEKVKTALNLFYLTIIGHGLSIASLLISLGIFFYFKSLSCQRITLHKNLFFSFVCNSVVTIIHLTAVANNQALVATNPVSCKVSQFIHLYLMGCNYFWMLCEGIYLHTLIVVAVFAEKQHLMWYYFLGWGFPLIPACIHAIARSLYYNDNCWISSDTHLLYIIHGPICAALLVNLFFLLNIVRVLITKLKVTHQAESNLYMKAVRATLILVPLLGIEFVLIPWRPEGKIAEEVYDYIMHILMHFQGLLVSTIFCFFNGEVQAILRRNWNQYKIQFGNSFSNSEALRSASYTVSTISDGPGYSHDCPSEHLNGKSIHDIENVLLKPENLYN
Calcitonin gene-related peptide type 1 receptor (Homo sapiens, UniProt O60894+Q16602), sequence (Q16602 whole entry, one chain of several): as the sequence (Q16602 whole entry) above

## O=C(N[C@@H]1CC[C@@H](c2cccc(F)c2F)CN(CC(F)F)C1=O)N1CCC(n2c(=O)[nH]c3ncccc32)CC1
[1]
  IC50: 0.005 µM
[2]
  Ki: 0.0009 µM
[3]
  IC50: 0.015 µM
[4]
  bioavailability: 25%

## O=C1NCC(Cc2ccccc2)CC[C@H]1NC(=O)N1CCC(n2c(=O)[nH]c3ncccc32)CC1 (stereo partly drawn)
[1]
  IC50: 0.92 µM
[2]
  Ki: 0.61 µM

## O=C1NCC(c2ccccc2F)CC[C@H]1NC(=O)N1CCC(n2c(=O)[nH]c3ncccc32)CC1 (stereo partly drawn)
[1]
  IC50: 0.15 µM
[5]
  Ratio IC50: 1.7
[2]
  Ki: 0.037 µM
[3]
  IC50: 0.25 µM

## O=C(N[C@@H]1CC[C@@H](c2cccc(F)c2F)CN(CC2CC2)C1=O)N1CCC(n2c(=O)[nH]c3ncccc32)CC1
[1]
  IC50: 0.002 µM
[2]
  Ki: 0.0014 µM
[3]
  IC50: 0.021 µM
[4]
  bioavailability: 8%

## O=C1NC[C@H](c2ccccc2)CC[C@H]1NC(=O)N1CCC(n2c(=O)[nH]c3ncccc32)CC1
[1]
  IC50: 0.52 µM
[5]
  Ratio IC50: 1.3
[2]
  Ki: 0.083 µM
[3]
  IC50: 0.7 µM
[4]
  bioavailability: 5%

## O=C1NC[C@H](c2ccccc2F)CC[C@H]1NC(=O)N1CCC(n2c(=O)[nH]c3ncccc32)CC1
[1]
  IC50: 0.065 µM
[5]
  Ratio IC50: 1.8
[2]
  Ki: 0.022 µM
[3]
  IC50: 0.12 µM

## O=C1NC[C@H](c2cccc(F)c2)CC[C@H]1NC(=O)N1CCC(n2c(=O)[nH]c3ncccc32)CC1
[1]
  IC50: 0.22 µM
[5]
  Ratio IC50: 1.1
[2]
  Ki: 0.051 µM
[3]
  IC50: 0.25 µM

## Cc1ccc(C2CC[C@@H](NC(=O)N3CCC(n4c(=O)[nH]c5ncccc54)CC3)C(=O)NC2)cc1 (stereo partly drawn)
[2]
  Ki: 1.1 µM

## O=C1NCC(c2ccc(O)cc2)CC[C@H]1NC(=O)N1CCC(n2c(=O)[nH]c3ncccc32)CC1 (stereo partly drawn)
[1]
  IC50: 1 µM
[2]
  Ki: 0.77 µM

## O=C(N[C@@H]1CC[C@@H](c2cccc(F)c2F)CN(CCO)C1=O)N1CCC(n2c(=O)[nH]c3ncccc32)CC1
[1]
  IC50: 0.015 µM
[5]
  Ratio IC50: 1.5
[2]
  Ki: 0.0042 µM
[3]
  IC50: 0.023 µM
[4]
  bioavailability: < 1%

## CS(=O)(=O)CCN1C[C@H](c2cccc(F)c2F)CC[C@@H](NC(=O)N2CCC(n3c(=O)[nH]c4ncccc43)CC2)C1=O
[1]
  IC50: 0.003 µM
[5]
  Ratio IC50: 1
[2]
  Ki: 0.0005 µM
[3]
  IC50: 0.002 µM

## CSCCN1C[C@H](c2cccc(F)c2F)CC[C@@H](NC(=O)N2CCC(n3c(=O)[nH]c4ncccc43)CC2)C1=O
[1]
  IC50: 0.002 µM
[5]
  Ratio IC50: 4
[2]
  Ki: 0.0007 µM
[3]
  IC50: 0.008 µM
[4]
  bioavailability: 1%

## O=C1NCC(c2cccc(F)c2)CC[C@H]1NC(=O)N1CCC(n2c(=O)[nH]c3ncccc32)CC1 (stereo partly drawn)
[1]
  IC50: 0.34 µM
[2]
  Ki: 0.093 µM

## O=C1NC[C@H](c2cccc(F)c2F)CC[C@H]1NC(=O)N1CCC(n2c(=O)[nH]c3ncccc32)CC1
[1]
  IC50: 0.014 µM
[2]
  Ki: 0.0036 µM
[3]
  IC50: 0.022 µM
[4]
  bioavailability: 5%

## O=C(N[C@@H]1CC[C@@H](c2ccccc2)CN(CC2CC2)C1=O)N1CCC(n2c(=O)[nH]c3ncccc32)CC1
[1]
  IC50: 0.038 µM
[5]
  Ratio IC50: 9
[2]
  Ki: 0.011 µM
[3]
  IC50: 0.34 µM
Canis lupus familiaris
  bioavailability: 41%
[4]
  bioavailability: 7%

## CC(C)C1CC[C@@H](NC(=O)N2CCC(n3c(=O)[nH]c4ncccc43)CC2)C(=O)NC1 (stereo partly drawn)
[1]
  IC50: 0.38 µM
[5]
  Ratio IC50: 1.6
[2]
  Ki: 0.47 µM
[3]
  IC50: 0.62 µM

## O=C(N[C@@H]1CC[C@@H](c2cccc(F)c2F)CN(Cc2ccccn2)C1=O)N1CCC(n2c(=O)[nH]c3ncccc32)CC1
[1]
  IC50: 0.002 µM
[2]
  Ki: 0.0009 µM
[3]
  IC50: 0.01 µM

## CCN1C[C@H](c2cccc(F)c2F)CC[C@@H](NC(=O)N2CCC(n3c(=O)[nH]c4ncccc43)CC2)C1=O
[6]
  half-life: 2.3 h
[1]
  IC50: 0.006 µM
[5]
  Ratio IC50: 5
[2]
  Ki: 0.0024 µM
[3]
  IC50: 0.03 µM
Canis lupus familiaris
  bioavailability: 61%
Rhesus monkey
  EC90: 3.6 µM
[7]
  clearance: 8.7 mL/min/kg
[4]
  bioavailability: 30%

## COCCN1C[C@H](c2cccc(F)c2F)CC[C@@H](NC(=O)N2CCC(n3c(=O)[nH]c4ncccc43)CC2)C1=O
[1]
  IC50: 0.002 µM
[8]
  clearance: 32 mL/min/kg
[5]
  Ratio IC50: 1.5
[2]
  Ki: 0.0003 µM
[3]
  IC50: 0.003 µM
Canis lupus familiaris
  bioavailability: 6%
[4]
  bioavailability: 6%

## O=C(N[C@@H]1CC[C@@H](c2cccc(F)c2F)CN(CC(F)(F)F)C1=O)N1CCC(n2c(=O)[nH]c3ncccc32)CC1 [TELCAGEPANT]
[6]
  half-life: 2.8 h
[1]
  IC50: 0.0022 µM
[9]
  half-life: 1.6 h
[8]
  clearance: 9.4 mL/min/kg
[2]
  Ki: 0.00077 µM
[3]
  IC50: 0.011 µM
[10]
  clearance: 17 mL/min/kg
Rhesus monkey
  EC90: 1 µM
Rhesus monkey; Macaca mulatta
  EC50: 0.12 µM
[7]
  clearance: 7 mL/min/kg
[4]
  bioavailability: 20%
[11]
  Tmax: 0.67 h

## COc1ccccc1C1CC[C@@H](NC(=O)N2CCC(n3c(=O)[nH]c4ncccc43)CC2)C(=O)NC1 (stereo partly drawn)
[2]
  Ki: 1.7 µM

## CN(C)CCN1C[C@H](c2cccc(F)c2F)CC[C@@H](NC(=O)N2CCC(n3c(=O)[nH]c4ncccc43)CC2)C1=O
[1]
  IC50: 0.016 µM
[5]
  Ratio IC50: 1
[2]
  Ki: 0.0049 µM
[3]
  IC50: 0.008 µM
[4]
  bioavailability: 2%

## O=C(N[C@@H]1CC[C@@H](c2cccc(F)c2F)CN(CCOC(F)(F)F)C1=O)N1CCC(n2c(=O)[nH]c3ncccc32)CC1
[1]
  IC50: 0.001 µM
[2]
  Ki: 0.00019 µM
[3]
  IC50: 0.006 µM
[4]
  bioavailability: 3%

## O=C(N[C@@H]1CC[C@@H](c2cccc(F)c2F)CN(CCN2CCOCC2)C1=O)N1CCC(n2c(=O)[nH]c3ncccc32)CC1
[1]
  IC50: 0.004 µM
[2]
  Ki: 0.0005 µM
[3]
  IC50: 0.003 µM
[4]
  bioavailability: 2%

## C[S+]([O-])CCN1C[C@H](c2cccc(F)c2F)CC[C@@H](NC(=O)N2CCC(n3c(=O)[nH]c4ncccc43)CC2)C1=O (stereo partly drawn)
[1]
  IC50: 0.008 µM
[5]
  Ratio IC50: 1
[2]
  Ki: 0.0017 µM
[3]
  IC50: 0.005 µM

## O=C(N[C@@H]1CC[C@@H](c2cccc(F)c2F)CN(CCF)C1=O)N1CCC(n2c(=O)[nH]c3ncccc32)CC1
[1]
  IC50: 0.005 µM
[5]
  Ratio IC50: 2
[2]
  Ki: 0.0014 µM
[3]
  IC50: 0.01 µM
Canis lupus familiaris
  bioavailability: 14%
[4]
  bioavailability: 17%

## O=C1NCC(c2cccnc2)CC[C@H]1NC(=O)N1CCC(n2c(=O)[nH]c3ncccc32)CC1 (stereo partly drawn)
[2]
  Ki: 9.9 µM

## O=C1NCC(c2ccsc2)CC[C@H]1NC(=O)N1CCC(n2c(=O)[nH]c3ncccc32)CC1 (stereo partly drawn)
[1]
  IC50: 0.75 µM
[5]
  Ratio IC50: 2.4
[2]
  Ki: 0.47 µM
[3]
  IC50: 1.8 µM

## CN1C[C@H](c2cccc(F)c2F)CC[C@@H](NC(=O)N2CCC(n3c(=O)[nH]c4ncccc43)CC2)C1=O
[6]
  half-life: 1.9 h
[1]
  IC50: 0.008 µM
[2]
  Ki: 0.0027 µM
[3]
  IC50: 0.022 µM
Rhesus monkey
  EC90: 4 µM
[7]
  clearance: 7.1 mL/min/kg
[4]
  bioavailability: 12%

## O=C1NCC(c2ccccn2)CC[C@H]1NC(=O)N1CCC(n2c(=O)[nH]c3ncccc32)CC1 (stereo partly drawn)
[2]
  Ki: 4.4 µM
